# ATG4B inh – ATG4B protease inhibitors, primary screen, biochemical, fluorescence, uHTS; Cysteine protease ATG4B (Homo sapiens), Q9Y4P1; ATG4B cleavage of LC3-PLA2, NBD-HPC fluorescence, 1 h; inhibition, % at 8.33 µM; actives 0.51% (n = 340,000); AID 504462, 2011; in the data active means inhibition above about 40%
# Tb MetRS inh – T. brucei MetRS inhibitors, primary screen, biochemical, luminescence. methionyl-tRNA synthetase (Trypanosoma brucei brucei). purified T. brucei MetRS, ATP depletion, Kinase-Glo luminescence. inhibition, % at 11.9 µM. actives 0.4% (n = 360,000). AID 624268, 2012;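 active means inhibition above a per-plate cutoff of the control wells' mean inhibition plus 3 SD, cut at about 5.5% in these data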;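 further: 0% = DMSO wells median and 100% = median of wells with control inhibitor compound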
#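 Material: parasite MetRS enzyme / Replication: singlicate, one well per compound / Signal: luminescence of leftover ATP / Schedule: 2 h aminoacylation at 25 °C after 15 min preincubation / Medium: HEPES-MgCl2-KCl buffer plus DTT, spermine, BSA, pyrophosphatase / Doses: 11.9 µM single point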
# Rin1-Abl PPI inh – inhibitors of Rin1-Abl protein binding, primary screen, biochemical, TR-FRET; Tyrosine-protein kinase ABL1 (Homo sapiens) + Ras and Rab interactor 1 (Homo sapiens), …; inhibition, % at 7.35 µM; actives 0.4% (n = 360,000); in the data active means inhibition above about 5%, passing the limit was not always enough
# UCH37 DUB inh – inhibitors of human UCH37 deubiquitinase, primary screen, biochemical, Ub-AMC cleavage, fluorescence; actives 0.33% (n = 330,000); purified proteasome/UCH37; AID 588478, 2011; inhibition, % (no concentration beside the values); Ubiquitin carboxyl-terminal hydrolase isozyme L5 (Homo sapiens), Q9Y5K5;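 active means mean inhibition over replicate wells above about 20%, limit read from the data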;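 further: 0% = compound-free wells with enzyme and 100% = wells lacking proteasome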
# Target sequence (Q9Y5K5 whole entry, looked up): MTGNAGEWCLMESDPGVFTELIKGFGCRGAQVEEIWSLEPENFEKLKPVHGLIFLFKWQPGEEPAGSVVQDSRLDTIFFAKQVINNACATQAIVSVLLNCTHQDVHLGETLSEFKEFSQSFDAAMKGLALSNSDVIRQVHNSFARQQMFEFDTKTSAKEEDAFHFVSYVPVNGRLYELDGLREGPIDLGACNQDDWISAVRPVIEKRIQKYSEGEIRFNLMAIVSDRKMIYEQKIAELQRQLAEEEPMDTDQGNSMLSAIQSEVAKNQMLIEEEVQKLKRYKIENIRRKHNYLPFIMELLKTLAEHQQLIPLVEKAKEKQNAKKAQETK
#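 Assay system: Proteasome-bound UCH37. Buffer or medium: pH 7.4 Tris-HCl (50 mM) with ovalbumin, ATP-MgCl2, DTT. Incubation: 30 min preincubation with enzyme, 25 min cleavage at room temperature. Measured by: fluorescence, ex 355 nm, em 460 nm. Read-out basis: percent inhibition. Control set: wells without proteasome as full block, compound-free enzyme plus substrate as uninhibited.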
# ATG4B conf – ATG4B protease inhibitors, retest, confirmation, biochemical, fluorescence, single concentration | shares compounds with ATG4B inh | ATG4B protease fluorescent substrate cleavage assay | inhibition, % at 8.33 µM | actives 92% (n = 320); in the data active means inhibition above about 39%
# PLA2 counter – PLA2 enzyme inhibition, counter-screen for ATG4B inhibitor project, biochemical, single concentration, uHTS hits; shares compounds with ATG4B inh; purified PLA2, NBD-C6-HPC fluorescence, 45 min; inhibition, % at 8.33 µM; actives 66% (n = 1,600); AID 588402, 2011; in the data active means inhibition above about 50%
# Target sequence (P04054 whole entry, looked up): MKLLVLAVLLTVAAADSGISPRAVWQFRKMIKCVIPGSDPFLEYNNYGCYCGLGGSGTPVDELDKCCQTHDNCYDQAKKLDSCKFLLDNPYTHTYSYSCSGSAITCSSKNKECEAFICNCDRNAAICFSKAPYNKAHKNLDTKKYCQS
# Active calls of the source: *; i = inactive; . = no result shown. Shown are actives, neighbours in structure and some others; about 1.4% of the full set was active somewhere.
SMILES,ATG4B inh,Tb MetRS inh,Rin1-Abl PPI inh,UCH37 DUB inh,PLA2 counter,others
O=C(CC1S/C(=N/N=C/c2cccs2)NC1=O)Nc1ccc(Cl)c(Cl)c1 (stereo not given),61*,-1,3,.,12,ATG4B conf=59*
O=C(c1cccnc1)n1nc(NCc2ccccc2)nc1NCc1ccccc1,42*,0,-3,7,31,
CC1CC(C)CN(C(=O)c2ccc3ccccc3c2)C1 (stereo not given),54*,0,0,3,50*,
Oc1ccccc1C1SC(c2ccccc2O)SC(c2ccccc2O)S1 (stereo not given),63*,0,0,8,47,
CCOC(=O)c1cc(-c2c(Cl)cccc2Cl)no1,50*,0,0,0,47,
COc1ccccc1N1CCN(C(CNS(=O)(=O)c2cc(F)ccc2F)c2cccnc2)CC1 (stereo not given),-2,0,1,2,.,
COc1ccc2oc(=O)c(C(=O)Nc3cccc(C)c3)cc2c1,3,1,1,2,.,
O=C1/C(=C\c2cc(Cl)c(O)c(Cl)c2)SC(=S)N1Cc1ccccc1,44*,-2,-4,.,60*,
CCN1C(C(=O)c2ccccc2)=C(Nc2ccccc2C)c2ccccc2S1(=O)=O,51*,-1,1,6,55*,
CN(CCc1ccccn1)C(=O)c1nn2c(C(F)(F)F)cc(-c3ccco3)nc2c1Cl,-13,-1,-1,11,.,
CC(=O)Nc1ccc(CN(C)c2c(C)nc3ccc(C(=O)N4CCN(c5ccccc5)CC4)cn23)cc1,.,0,-1,.,.,
CCc1ccc2oc(-c3ccc(OC)cc3)cc(=Nc3cccc(C(=O)O)c3)c2c1,81*,0,1,-5,80*,
CC(C)Cc1cc(C(=O)N2CCCC(C(=O)c3cc(F)ccc3F)C2)no1 (stereo not given),16,1,2,8,.,
C#CCOCCOCCOCCNc1nc(N2CCN(C(=O)CCCCCCCCCCNC(=O)[C@H]([C@@H](C)CC)n3cc(CCCCN=C(N)N)nn3)CC2)nc(N2CCN(C(=O)CCCCCCCCCCNC(=O)[C@H](CCCCN)n3cc(C)nn3)CC2)n1,57*,.,.,.,28,ATG4B conf=28
Cc1cccc(OCC(=O)Nc2cc(S(=O)(=O)N3CCOCC3)ccc2N2CCCC2)c1C,-6,0,-3,2,.,
CNC(=O)c1ccccc1Sc1ccccc1C#N,5,0,2,1,.,
COc1ccc(OC)c(NC(=O)Nc2ccc(Cl)cc2)c1,-22,0,3,3,.,
FC(F)(F)c1cc(CCN2C(=S)NC[C@@H]2CC2CCCCC2)cc(C(F)(F)F)c1,-4,0,8,.,.,
COC(=O)c1cc(OC)nc(OC)c1,3,0,-2,-40,.,
Oc1c(Br)cc(Br)cc1/C=N/n1c(-c2ccccc2)n[nH]c1=S,42*,0,2,.,9,ATG4B conf=45*
CCc1ccc(S(=O)(=O)Nc2cc(SCC(=O)O)c(O)c3ccccc23)cc1,-25,-1,7,6,.,
CC1CCCN(C(=O)CN2CCC(c3nc4ccc(Cl)cc4[nH]3)CC2)C1 (stereo not given),-4,4,-2,4,.,
Cc1cccc(Oc2ccc(NC(=O)c3ccccc3C(=O)O)cc2)c1C,69*,-1,4,2,70*,
CC(C)SC1=NC(C)(C)C=C(/C=C/c2c(Cl)cccc2Cl)N1,3,0,2,7,.,
COc1ccc(N/C(=C2\CCCC2=O)C2CCCCC2)cc1,56*,0,-1,1,60*,
SMILES,ATG4B inh,Tb MetRS inh,Rin1-Abl PPI inh,UCH37 DUB inh,PLA2 counter,others
Cc1cccc(C)c1NC(=O)CNC(=O)c1ccc(N2CCCC2)c([N+](=O)[O-])c1,-5,0,-1,4,.,
Cc1nc(NC(C)c2ccccc2)c2c3c(sc2n1)CCC3 (stereo not given),46*,-2,-2,1,36,
O=C(Cn1nc2n(c1=O)-c1ccccc1SC2)NN=Cc1cccs1,.,.,.,4,.,
Cc1ccc(OCCCNC2CCCC2)cc1,-12,1,1,0,.,
O=C(Oc1c(-c2ccccc2)c(=O)n2c3c(cccc13)CC2)c1ccc(Cl)cc1,62*,0,2,-8,67*,
C=CCSC1=N/C(=C\c2cc(OCC)c(OC(C)=O)c([N+](=O)[O-])c2)C(=O)S1,89*,1,-1,6,94*,
O=C1Nc2cc(C(=O)N3CCc4ccccc4C3)ccc2S/C1=C\c1ccccc1,73*,0,-2,-6,78*,
Cc1ccccc1NC(=O)c1ccc(Cl)c(NC(=O)c2cccnc2)c1,.,.,.,1,.,
CCCCc1ccc(NC(=S)NCc2cccc(OC)c2)cc1,80*,0,-3,3,79*,
CCn1c(C)c(C)c2cc(C(=O)N3CCc4ccccc4C3)ccc21,72*,-1,5,7,74*,
Cc1cc(S(=O)(=O)Nc2ccc(C(=O)N3CCN(c4ccccc4O)CC3)cc2)ccc1F,-11,0,0,1,.,
O=C1NC(=O)/C(=C/c2ccccc2OCc2ccccc2)S1,46*,0,-1,-12,53*,
C=CCNC(=O)CSc1nnc(-c2ccncc2)n1CCc1ccccc1,-4,-1,0,0,.,
CC1(C)C(/C=C/C=C/C=C/C=C2\N(CCCCS(=O)(=O)O)c3ccc4ccccc4c3C2(C)C)=[N+](CCCCS(=O)(=O)[O-])c2ccc3ccccc3c21,90*,-1,9,4,95*,
CC(=O)NCC1(c2ccccc2)CCN(CC2COc3ccccc3O2)CC1 (stereo not given),.,-1,6,.,.,
COc1ccc(Cl)cc1NC(=O)NC1CCCCC1,8,0,1,-3,.,
Cc1ccc(SCCc2cc[n+](CC(=O)c3ccccc3)cc2)cc1,3,0,0,1,.,
Cc1c(C(=O)Nc2ccc(-c3nnc4n3CCCCC4)cc2)oc2c1ccc1ccccc12,45*,-1,-1,-34,60*,
Cc1c(Cl)c([N+](=O)[O-])nn1CCCC(=O)Nc1sc2c(c1C#N)CCC2,49*,0,2,2,65*,
O=C1c2ccccc2C(=O)N1c1ncc(Cc2ccc(Cl)cc2)s1,80*,0,-5,4,64*,

# Source: PubChem BioAssay
